Furin inh = inhibitors of human furin; purified furin, fluorogenic substrate cleavage; actives 0.061% (n = 220,000); P09958; inhibition, % at 20 µM or 30 µM; in the data active means inhibition above about 25%
JMJD2C inh = blocks human GASC-1 demethylase activity; GST-JMJD2C(1-420) H3K9me3 demethylation, DELFIA europium; inhibition, % at 2.35 µM; actives 0.069% (n = 330,000); AID 2099;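 active means more than half of a compound's replicate wells show inhibition beyond 50%, single wells judged on their own value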;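 further: signal counts dimethyl H3K9 product captured on neutravidin plate; 0% = median of DMSO wells and 100% = 0.3 times that DMSO median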
NR2E3 ag-1 = human photoreceptor-specific nuclear receptor agonism; CHO-S Gal4-NCOR/VP16-NR2E3 two-hybrid, luciferase; inhibition of corepressor binding, % at 3.98 µM; actives 0.35% (n = 360,000); AID 602229;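 active means inhibition above the mean of all tested compounds plus 3 SD, cut at about 70% in these data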;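 further: 0% = DMSO with NR2E3 transfected cells and 100% = cells lacking NR2E3 construct; higher means lower luciferase signal from less NR2E3 corepressor binding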
Target sequence (Q9Y5X4 whole entry, looked up, the tested form may be a part): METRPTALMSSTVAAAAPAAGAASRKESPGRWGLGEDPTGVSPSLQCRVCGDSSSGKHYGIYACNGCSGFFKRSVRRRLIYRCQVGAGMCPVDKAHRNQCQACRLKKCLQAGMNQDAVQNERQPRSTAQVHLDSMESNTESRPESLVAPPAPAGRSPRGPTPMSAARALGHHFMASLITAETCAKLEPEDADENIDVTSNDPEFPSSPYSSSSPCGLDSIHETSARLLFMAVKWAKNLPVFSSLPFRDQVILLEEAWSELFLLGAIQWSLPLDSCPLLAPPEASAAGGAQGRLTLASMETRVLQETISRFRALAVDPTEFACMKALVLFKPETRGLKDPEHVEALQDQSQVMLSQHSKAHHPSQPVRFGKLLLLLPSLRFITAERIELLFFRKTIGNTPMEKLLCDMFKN
EP2 modulator = modulators of human EP2 prostaglandin E2 receptor | EP2-expressing cells, cAMP HTRF FRET, PGE2 co-stimulation | induction, % at 25 µM | actives 0.83% (n = 260,000) | AID 940;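 active means compounds whose cAMP rise, as percent of the full-agonist control response, exceeds 60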;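 further: rat C6 glioma line stably carrying human EP2 under a CMV promoter; the protocol text gives 20 µM as final concentration; 100% = response of wells given 1 µM PGE2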
NR2E3 ag-2 = NR2E3 (human) agonism | GST-NR2E3/biotin-RetCOR TR-FRET, 1536-well | Q9Y5X4 | AID 2300 | actives 0.12% (n = 320,000) | inhibition of corepressor binding, % at 4.78 µM;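 active means percent inhibition above the cutoff of mean plus 3 SD of all tested compounds, set per screening campaign, cut at about 20% in these data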;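 further: 0% = DMSO wells and 100% = biotin wells as full block of FRET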
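Test system: GST-NR2E3 and biotin-RetCOR proteins | Quantity: 1.35 nM GST-tagged NR2E3 final | Medium: Tris pH 7.5 | Also added: 7 nM biotin-RetCOR | Dosing: Compound at 4.8 µM, single dose | Timing: 5 h at 4 °C | Detection: Time-resolved FRET | Read-out basis: Percent inhibition | Benchmarks: Biotin wells as high control, 0.6% DMSO wells as low control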
EP2 antag = inhibitors of human EP2 prostaglandin E2 receptor; inhibition, % at 25 µM; actives 0.52% (n = 260,000); P43116; C6 glioma cells expressing human EP2, cAMP TR-FRET; cells stimulated with saturating PGE2;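 active means percent inhibition above 40 after rounding to a whole number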;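 further: rat C6 glioma host cells with rolipram phosphodiesterase inhibitor present; the protocol text gives 20 µM as final concentration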
* = called active by the depositor; i = inactive; u = inconclusive; x = no result shown; ! = not confirmed by another sample. The list is not random: actives were taken first. Their share in the collection is about 1.3%.

SMILES	Furin inh	JMJD2C inh	NR2E3 ag-1	EP2 modulator	NR2E3 ag-2	EP2 antag
Cc1sc2nc(C3CC3)nc(SCC(=O)Nc3ccc(N(C)C)cc3)c2c1C	x	x	x	65*	x	16
CC(C)(C)N1C(=O)c2ccccc2NC(=O)N1Cc1ccccc1	-15	-2	-23	10	1	12
N=C(N)c1ccc(-c2ccc(-c3ccc(C(=N)N)cc3)o2)cc1	x	x	x	-11	x	52*
C/C(=N\Nc1ccc(F)cc1F)c1ccccc1O	-30	27	-18	-44	1	14
Cc1ccc(/C=C2\SC(=S)N(CCC(=O)NNS(=O)(=O)c3ccccc3)C2=O)cc1	-23	-3	19	65*	-23	9
CC(=O)Nc1ccc2c(c1)C(=Nc1ccc(C(=O)O)cc1)c1ccccc1-2	x	x	x	-7	x	59*
Cc1ccc(NN2C(=O)C=CC2=O)cc1	15	19	-32	13	1	5
O=C(NC1CCCc2ccccc21)c1ccc(Br)cc1 (stereo unspecified)	-18	58*	-13	-18	1	7
CCOc1ccc(C(=O)N2CCCC(c3noc(-c4ccccn4)n3)C2)cc1 (stereo unspecified)	x	x	x	-19	x	9
CC(=O)Nc1ccc(S(=O)(=O)Nc2ccc3nc(C)sc3c2)cc1	x	4	43	x	x	x
COc1ccc(-c2nn3c(C4CCCCC4)nnc3s2)cc1OC	-23	-3	15	61*	8	7
CC(C)(C)N(Cc1ccccc1)C(=O)c1ccc(Cl)cc1[N+](=O)[O-]	-8	2	1	63*	-1	1
COc1cccc(Cn2nc(-c3cccnc3)oc2=O)c1	x	x	x	-9	x	7
CCC(=O)Nc1nn(C)c2nc3c(C)cccc3cc12	-32	2	2	-9	-3	12
CC(=O)c1ccc(N(C(=O)Cn2nnc3ccccc32)C(C(=O)NC2CCCC2)c2ccc(C)o2)cc1 (stereo unspecified)	x	x	x	23	x	6
CCCn1nnnc1SCC(=O)c1cc(OC)ccc1OC	x	x	x	10	x	8
O=C(NCCSc1ccccc1)c1ccc(Br)cc1	-22	-8	-146	-12	-1	2
Cc1cccc(NC(=O)C(C)C(=O)c2ccccc2)c1 (stereo unspecified)	x	13	-19	x	x	x
Cc1nc2ccccc2nc1-c1ccc(N=[N+]([O-])c2ccc(-c3nc4ccccc4nc3C)cc2)cc1	x	x	x	7	x	54*
COc1ccc2nc(NC(=O)c3ccccc3C(=O)O)sc2c1	x	6	-11	x	0	x
N#Cc1cc2ccccc2nc1SCC(=O)N1CCc2ccccc21	x	x	x	20	x	17
C=C(C)CSc1nc2c(c(=O)n(C)c(=O)n2C)n1Cc1ccccc1Cl	x	x	x	74*	x	9
COc1ccccc1NC(=O)N(Cc1ccccc1)c1ccccn1	-15	-14	-23	61*	-5	-3
NC(=O)C1CCN(C(=O)c2cnn(-c3ccccc3)c2NC(=O)c2cccc(F)c2)CC1	x	75*	-18	x	1	x
CC(O)CNc1nc2c(c(=O)n(C)c(=O)n2C)n1Cc1cccc(Br)c1 (stereo unspecified)	-20	-7	33	21	2	6
SMILES	Furin inh	JMJD2C inh	NR2E3 ag-1	EP2 modulator	NR2E3 ag-2	EP2 antag
COC(=O)c1sc2ncccc2c1OCc1c(Cl)cccc1Cl	-14	7	-26	62*	1	4
CCCSC1=N/C(=C/c2ccsc2)C(=O)N1c1ccccc1	-19	14	-41	63*	0	9
CCCCN(C(=O)c1cccc2c(=O)c(C)c(-c3ccccc3)oc12)c1ccccc1	-12	-10	35	64*	x	-1
Cc1ccc(-c2csc3nc4cc(C(=O)NC5CCC(O)CC5)ccc4c(=O)n23)cc1 (stereo unspecified)	-29	67*	-22	4	10	17
CCOc1ncccc1C(=O)Nc1nc(C(C)(C)C)cs1	-22	0	32	64*	0	0
CCN(CC)C(=O)Cn1ncc2c3sc(C)cc3n(Cc3ccc(F)cc3)c2c1=O	x	x	x	9	x	x
Cc1ccc2nc(NCc3ccco3)c(C=NCc3ccco3)c(=O)n2c1	-7	-23	9	63*	1	8
OC[C@H]1O[C@@H](n2cnc3c(NC4CCCC4)ncnc32)C(O)[C@H]1O (stereo partly specified)	x	x	x	12	x	10
CCN(CC)S(=O)(=O)c1ccc(Oc2ccccc2)c(N)c1	-19	8	18	-22	-5	8
COc1ccc(C2(NC(=O)c3cccc4nccnc34)CCCC2)cc1	x	x	x	-34	x	6
N/C(=N\OC(=O)c1cccs1)C1(c2ccc(Cl)cc2Cl)CC1	-4	9	-3	-35	-2	54*
COc1cccc(COc2ncnc3sccc23)c1	-23	-44	-30	5	0	5
CCc1ccc2[nH]c(=O)c(CN(CC3CCCO3)C(=S)NC3CCCCC3)cc2c1 (stereo unspecified)	x	x	x	82*	x	10
O=C(Nc1nc2ccsc2c(=O)s1)c1ccc(Cl)cc1	-23	u	-22	-4	-8	43*
Cc1cc(Nc2ccc(N=Nc3ccc(O)c4ncccc34)cc2)nc(C)n1	x	x	x	17	x	45*
CCc1ccc2[nH]c(=O)c(CN(CC3CCCO3)C(=O)Nc3ccccc3OC)cc2c1 (stereo unspecified)	x	x	x	-20	x	5
CCOC(=O)C(C)Oc1ccsc1C(=O)OC (stereo unspecified)	-14	51*	x	26	4	6
CCNC(=S)N(CCN(C)C)Cc1cc2cc(CC)ccc2[nH]c1=O	x	x	x	63*	x	9
Cc1ccc(S(=O)(=O)NCCC(=O)NCc2ccccn2)cc1	x	-15	17	x	3	x
CN(C)S(=O)(=O)c1ccc(-c2csc(N/N=C/c3ccc(O)cc3)n2)cc1	-14	-5	-19	-56	1	104*
Cc1cc(OC2CCCCC2)nc(NCc2ccccc2)n1	-9	8	-26	66*	0	7
OC1C[C@H]2CC[C@@H](C1)N2CCCN1c2ccccc2Sc2ccc(Cl)cc21 (stereo partly specified)	x	x	x	-16	x	47*
COc1ccc(Cn2nnnc2C(c2cc3cccc(C)c3[nH]c2=O)N2CCCCC2)cc1 (stereo unspecified)	x	x	x	-25	x	10
Cc1ccc(S(=O)(=O)c2c(C)cc(C)nc2Oc2cccc(C(F)(F)F)c2)cc1	-4	-4	-12	64*	-1	13
Nc1ccc(-c2nc3ccc(-c4nc5ccccc5o4)cc3[nH]2)cc1	-9	-2	-62	-37	3	73*
COc1ccc(C)cc1NC(=O)c1cc2c(s1)CCC2	-8	-5	-68	1	0	8
O=C(O)c1cc(-c2ccc(-c3ccccc3)cc2)nc2cc3ccccc3cc12	x	x	x	-52	x	46*
Cc1ccc(-c2cc(C(F)F)n3ncc(C(=O)NCc4cnn(C)c4C)c3n2)cc1	x	x	x	5	x	14

Compound activity deposited in PubChem BioAssay by several laboratories.
